According to ChEMBL document CHEMBL1671684, “In vitro resistance profile of the hepatitis C virus NS3/4A protease inhibitor TMC435” (Antimicrob Agents Chemother, 2010):

Experiments:
Hepatitis C virus [1] = experiment: Ratio of EC50 for Hepatitis C virus subtype 1b expressing NS3 T54S mutant to EC50 for Hepatitis C virus subtype 1b expressing WT NS3 infected in HuH7 cells after 48 hrs by luciferase reporter assay; format: functional, Hepacivirus hominis, genotype 1b, Huh-7
Procedure, shortened: (§1)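 Transient replicon assay: site-directed single or multiple NS3 mutations engineered into genotype 1b (con1, clone ET) subgenomic bicistronic replicon with luciferase reporter and adaptive mutations E1202G, T1280I, K1846T. Huh7-lunet cells electroporated with 10 μg wild-type or mutant replicon RNA, seeded 4,000 cells/well with nine-point inhibitor dilution; 48 h, 37°C, 5% CO2; luminescence read-out. EC50 as median of individual experiments; fold change versus parental replicon EC50.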

Hepatitis C virus [2] = experiment: Ratio of EC50 for Hepatitis C virus subtype 1b expressing NS3 F43S mutant to EC50 for Hepatitis C virus subtype 1b expressing WT NS3 infected in HuH7 cells after 48 hrs by luciferase reporter assay; format: functional, Hepacivirus hominis, genotype 1b, Huh-7; procedure, shortened: as §1
Hepatitis C virus [3] = experiment: Ratio of EC50 for Hepatitis C virus subtype 1b expressing NS3 R155K mutant to EC50 for Hepatitis C virus subtype 1b expressing WT NS3 infected in HuH7 cells after 48 hrs by luciferase reporter assay; format: functional, Hepacivirus hominis, genotype 1b, Huh-7; procedure, shortened: as §1
Hepatitis C virus [4] = experiment: Antiviral activity against Hepatitis C virus subtype 1b expressing NS3 V36A mutant infected in HuH7 cells after 48 hrs by luciferase reporter assay; format: functional, organism-based, Hepacivirus hominis; details: genotype 1b, Huh-7, 48 h
Procedure, shortened: (§2)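 Genotype 1b con1 subgenomic bicistronic replicon (clone ET) with luciferase reporter and adaptive mutations E1202G, T1280I, K1846T, carrying site-directed NS3 single or double mutations. 10 μg wild-type or mutant replicon RNA electroporated into Huh7-lunet cells, seeded 4,000 cells/well over a nine-point inhibitor dilution series, 48 h at 37°C, 5% CO2, then luminescence read. EC50 taken as median of individual experiments; fold change relative to parental replicon EC50.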

Hepatitis C virus [5] = experiment: Ratio of EC50 for Hepatitis C virus subtype 1b expressing NS3 Q80K mutant to EC50 for Hepatitis C virus subtype 1b expressing WT NS3 infected in HuH7 cells after 48 hrs by luciferase reporter assay; format: functional, Hepacivirus hominis, genotype 1b, Huh-7; procedure, shortened: as §1
Hepatitis C virus [6] = experiment: Antiviral activity against Hepatitis C virus subtype 1b expressing NS3 F43S mutant infected in HuH7 cells after 48 hrs by luciferase reporter assay; format: functional, organism-based, Hepacivirus hominis; details: genotype 1b, Huh-7, 48 h; procedure, shortened: as §2
Hepatitis C virus [7] = experiment: Ratio of EC50 for Hepatitis C virus subtype 1b expressing NS3 D168H mutant to EC50 for Hepatitis C virus subtype 1b expressing WT NS3 infected in HuH7 cells after 48 hrs by luciferase reporter assay; format: functional, Hepacivirus hominis, genotype 1b, Huh-7; procedure, shortened: as §1
Hepatitis C virus [8] = experiment: Ratio of EC50 for Hepatitis C virus subtype 1b expressing NS3 Q80G mutant to EC50 for Hepatitis C virus subtype 1b expressing WT NS3 infected in HuH7 cells after 48 hrs by luciferase reporter assay; format: functional, Hepacivirus hominis, genotype 1b, Huh-7; procedure, shortened: as §1
Hepatitis C virus [9] = experiment: Ratio of EC50 for Hepatitis C virus subtype 1b expressing NS3 F43V mutant to EC50 for Hepatitis C virus subtype 1b expressing WT NS3 infected in HuH7 cells after 48 hrs by luciferase reporter assay; format: functional, Hepacivirus hominis, genotype 1b, Huh-7; procedure, shortened: as §1
Hepatitis C virus [10] = experiment: Antiviral activity against Hepatitis C virus subtype 1b expressing NS3 R109K mutant infected in HuH7 cells after 48 hrs by luciferase reporter assay; format: functional, organism-based, Hepacivirus hominis; details: genotype 1b, Huh-7, 48 h; procedure, shortened: as §2
Hepatitis C virus [11] = experiment: Antiviral activity against Hepatitis C virus subtype 1b expressing NS3 A156G mutant infected in HuH7 cells after 48 hrs by luciferase reporter assay; format: functional, organism-based, Hepacivirus hominis; details: genotype 1b, Huh-7, 48 h; procedure, shortened: as §2
Hepatitis C virus [12] = experiment: Ratio of EC50 for Hepatitis C virus subtype 1b expressing NS3 F43I mutant to EC50 for Hepatitis C virus subtype 1b expressing WT NS3 infected in HuH7 cells after 48 hrs by luciferase reporter assay; format: functional, Hepacivirus hominis, genotype 1b, Huh-7; procedure, shortened: as §1
Hepatitis C virus [13] = experiment: Ratio of EC50 for Hepatitis C virus subtype 1b expressing NS3 Q80R and D168A mutant to EC50 for Hepatitis C virus subtype 1b expressing WT NS3 infected in HuH7 cells after 48 hrs by luciferase reporter assay; format: functional, Hepacivirus hominis, genotype 1b, Huh-7; procedure, shortened: as §1
Hepatitis C virus [14] = experiment: Antiviral activity against Hepatitis C virus subtype 1b expressing NS3 Q80R and R155K mutant infected in HuH7 cells after 48 hrs by luciferase reporter assay; format: functional, organism-based, Hepacivirus hominis; details: genotype 1b, Huh-7, 48 h; procedure, shortened: as §2
Hepatitis C virus [15] = experiment: Antiviral activity against Hepatitis C virus subtype 1b expressing NS3 F43S and D168E mutant infected in HuH7 cells after 48 hrs by luciferase reporter assay; format: functional, organism-based, Hepacivirus hominis; details: genotype 1b, Huh-7, 48 h; procedure, shortened: as §2
Hepatitis C virus [16] = experiment: Ratio of EC50 for Hepatitis C virus subtype 1b expressing NS3 R155G mutant to EC50 for Hepatitis C virus subtype 1b expressing WT NS3 infected in HuH7 cells after 48 hrs by luciferase reporter assay; format: functional, Hepacivirus hominis, genotype 1b, Huh-7; procedure, shortened: as §1
Hepatitis C virus [17] = experiment: Ratio of EC50 for Hepatitis C virus subtype 1b expressing NS3 A156V mutant to EC50 for Hepatitis C virus subtype 1b expressing WT NS3 infected in HuH7 cells after 48 hrs by luciferase reporter assay; format: functional, Hepacivirus hominis, genotype 1b, Huh-7; procedure, shortened: as §2
Hepatitis C virus [18] = experiment: Antiviral activity against Hepatitis C virus subtype 1b expressing NS3 D168I mutant infected in HuH7 cells after 48 hrs by luciferase reporter assay; format: functional, organism-based, Hepacivirus hominis; details: genotype 1b, Huh-7, 48 h; procedure, shortened: as §2
Hepatitis C virus [19] = experiment: Ratio of EC50 for Hepatitis C virus subtype 1b expressing NS3 Q80R mutant to EC50 for Hepatitis C virus subtype 1b expressing WT NS3 infected in HuH7 cells after 48 hrs by luciferase reporter assay; format: functional, Hepacivirus hominis, genotype 1b, Huh-7; procedure, shortened: as §1
Hepatitis C virus [20] = experiment: Antiviral activity against Hepatitis C virus subtype 1b expressing NS3 R155T mutant infected in HuH7 cells after 48 hrs by luciferase reporter assay; format: functional, organism-based, Hepacivirus hominis; details: genotype 1b, Huh-7, 48 h; procedure, shortened: as §2
Hepatitis C virus [21] = experiment: Antiviral activity against Hepatitis C virus subtype 1b expressing NS3 D168A mutant infected in HuH7 cells after 48 hrs by luciferase reporter assay; format: functional, organism-based, Hepacivirus hominis; details: genotype 1b, Huh-7, 48 h; procedure, shortened: as §2
Hepatitis C virus [22] = experiment: Ratio of EC50 for Hepatitis C virus subtype 1b expressing NS3 Q80K and R155K mutant to EC50 for Hepatitis C virus subtype 1b expressing WT NS3 infected in HuH7 cells after 48 hrs by luciferase reporter assay; format: functional, Hepacivirus hominis, genotype 1b, Huh-7; procedure, shortened: as §1
Hepatitis C virus [23] = experiment: Ratio of EC50 for Hepatitis C virus subtype 1b expressing NS3 D168A mutant to EC50 for Hepatitis C virus subtype 1b expressing WT NS3 infected in HuH7 cells after 48 hrs by luciferase reporter assay; format: functional, Hepacivirus hominis, genotype 1b, Huh-7; procedure, shortened: as §2
Hepatitis C virus [24] = experiment: Ratio of EC50 for Hepatitis C virus subtype 1b expressing NS3 R155M mutant to EC50 for Hepatitis C virus subtype 1b expressing WT NS3 infected in HuH7 cells after 48 hrs by luciferase reporter assay; format: functional, Hepacivirus hominis, genotype 1b, Huh-7; procedure, shortened: as §1
Hepatitis C virus [25] = experiment: Antiviral activity against Hepatitis C virus subtype 1b expressing NS3 S138T mutant infected in HuH7 cells after 48 hrs by luciferase reporter assay; format: functional, organism-based, Hepacivirus hominis; details: genotype 1b, Huh-7, 48 h; procedure, shortened: as §2
Hepatitis C virus [26] = experiment: Antiviral activity against Hepatitis C virus subtype 1b expressing NS3 A156V mutant infected in HuH7 cells after 48 hrs by luciferase reporter assay; format: functional, organism-based, Hepacivirus hominis; details: genotype 1b, Huh-7, 48 h; procedure, shortened: as §2
Hepatitis C virus [27] = experiment: Antiviral activity against Hepatitis C virus subtype 1b expressing NS3 R155G mutant infected in HuH7 cells after 48 hrs by luciferase reporter assay; format: functional, organism-based, Hepacivirus hominis; details: genotype 1b, Huh-7, 48 h; procedure, shortened: as §2
Hepatitis C virus [28] = experiment: Antiviral activity against Hepatitis C virus subtype 1b expressing NS3 R155M mutant infected in HuH7 cells after 48 hrs by luciferase reporter assay; format: functional, organism-based, Hepacivirus hominis; details: genotype 1b, Huh-7, 48 h; procedure, shortened: as §2
Hepatitis C virus [29] = experiment: Ratio of EC50 for Hepatitis C virus subtype 1b expressing NS3 D168N mutant to EC50 for Hepatitis C virus subtype 1b expressing WT NS3 infected in HuH7 cells after 48 hrs by luciferase reporter assay; format: functional, Hepacivirus hominis, genotype 1b, Huh-7; procedure, shortened: as §1
Hepatitis C virus [30] = experiment: Antiviral activity against Hepatitis C virus subtype 1b expressing NS3 Q80K and R155K mutant infected in HuH7 cells after 48 hrs by luciferase reporter assay; format: functional, organism-based, Hepacivirus hominis; details: genotype 1b, Huh-7, 48 h; procedure, shortened: as §2
Hepatitis C virus [31] = experiment: Antiviral activity against Hepatitis C virus subtype 1b expressing NS3 Q80R mutant infected in HuH7 cells after 48 hrs by luciferase reporter assay; format: functional, organism-based, Hepacivirus hominis; details: genotype 1b, Huh-7, 48 h; procedure, shortened: as §2

SMILES	Ratio EC50 (Hepatitis C virus [2])	Ratio EC50 (Hepatitis C virus [3])	Ratio EC50 (Hepatitis C virus [5])	EC50 (Hepatitis C virus [6]) [nM]	Ratio EC50 (Hepatitis C virus [7])	Ratio EC50 (Hepatitis C virus [8])	EC50 (Hepatitis C virus [10]) [nM]	EC50 (Hepatitis C virus [11]) [nM]	Ratio EC50 (Hepatitis C virus [16])	Ratio EC50 (Hepatitis C virus [17])	Ratio EC50 (Hepatitis C virus [19])	EC50 (Hepatitis C virus [20]) [nM]	EC50 (Hepatitis C virus [21]) [nM]	Ratio EC50 (Hepatitis C virus [22])	Ratio EC50 (Hepatitis C virus [23])	Ratio EC50 (Hepatitis C virus [24])	EC50 (Hepatitis C virus [26]) [nM]	EC50 (Hepatitis C virus [27]) [nM]	EC50 (Hepatitis C virus [28]) [nM]	Ratio EC50 (Hepatitis C virus [29])	also measured
CC(C)(C)NC(=O)N[C@H](C(=O)N1C[C@H]2[C@@H]([C@H]1C(=O)NC(CC1CCC1)C(=O)C(N)=O)C2(C)C)C(C)(C)C (stereo not given in full) [BOCEPREVIR]	5.2	4.7	0.8	333	0.7	1.2	33	65	20	75	0.5	5460	100	5.1	0.7	5.7	9670	4470	792	1.9	Ratio EC50 (Hepatitis C virus [1]): 8.5; EC50 (Hepatitis C virus [4]): 1450 nM; Ratio EC50 (Hepatitis C virus [9]): 2.4; Ratio EC50 (Hepatitis C virus [12]): 1.1; Ratio EC50 (Hepatitis C virus [13]): 0.5; EC50 (Hepatitis C virus [14]): 680 nM; EC50 (Hepatitis C virus [15]): 417 nM; EC50 (Hepatitis C virus [18]): 279 nM; EC50 (Hepatitis C virus [25]): 16 nM; EC50 (Hepatitis C virus [30]): 1080 nM; EC50 (Hepatitis C virus [31]): 85 nM
COc1ccc2c(O[C@@H]3C[C@H]4C(=O)N[C@]5(C(=O)O)C[C@H]5/C=C\CCCCC[C@H](NC(=O)OC5CCCC5)C(=O)N4C3)cc(-c3csc(NC(C)C)n3)nc2c1 [CILUPREVIR]	0.9	496	0.9	1	263	4.9	1.4	22	811	2085	1.6	685	304	736	339	68	1520	1000	84	12	Ratio EC50 (Hepatitis C virus [1]): 1.9; EC50 (Hepatitis C virus [4]): 1 nM; Ratio EC50 (Hepatitis C virus [9]): 0.5; Ratio EC50 (Hepatitis C virus [12]): 0.5; Ratio EC50 (Hepatitis C virus [13]): 1827; EC50 (Hepatitis C virus [14]): 707 nM; EC50 (Hepatitis C virus [15]): 5.8 nM; EC50 (Hepatitis C virus [18]): 20700 nM; EC50 (Hepatitis C virus [25]): 0.5 nM; EC50 (Hepatitis C virus [30]): 705 nM; EC50 (Hepatitis C virus [31]): 1.4 nM
COc1ccc2c(O[C@@H]3C[C@H]4C(=O)N[C@]5(C(=O)NS(=O)(=O)C6CC6)C[C@H]5/C=C\CCCCN(C)C(=O)[C@@H]4C3)cc(-c3nc(C(C)C)cs3)nc2c1C [SIMEPREVIR]	12	30	7.7	83	368	1.8	11	206	20	177	6.9	314	6360	364	594	0.4	2150	350	3.5	6.6	Ratio EC50 (Hepatitis C virus [1]): 1.2; EC50 (Hepatitis C virus [4]): 34 nM; Ratio EC50 (Hepatitis C virus [9]): 99; Ratio EC50 (Hepatitis C virus [12]): 89; Ratio EC50 (Hepatitis C virus [13]): 2655; EC50 (Hepatitis C virus [14]): 2850 nM; EC50 (Hepatitis C virus [15]): 3610 nM; EC50 (Hepatitis C virus [18]): 23200 nM; EC50 (Hepatitis C virus [25]): 77 nM; EC50 (Hepatitis C virus [30]): 4650 nM; EC50 (Hepatitis C virus [31]): 49 nM
CCC[C@H](NC(=O)[C@@H]1[C@H]2CCC[C@H]2CN1C(=O)[C@@H](NC(=O)[C@@H](NC(=O)c1cnccn1)C1CCCCC1)C(C)(C)C)C(=O)C(=O)NC1CC1 [TELAPREVIR]	6.1	10	0.5	749	0.7	1.2	66	58	20	112	0.6	22700	46	4.6	0.4	14	15500	9630	4110	1.2	EC50 (Hepatitis C virus [30]): 2960 nM; EC50 (Hepatitis C virus [31]): 216 nM
